Reference: ChEMBL document CHEMBL4406875, “Design, synthesis and biological evaluation of amino acids-oleanolic acid conjugates as influenza virus inhibitors” (Bioorg Med Chem, 2019)

Columns and labels:
Influenza B virus [1] = assay: Antiviral activity against oseltamivir resistant Victoria lineage of Influenza B virus (B/Brisbane/60/2008) BX-35 infected in MDCK cells assessed as inhibition of virus-induced cytopathic effect measured after 45 hrs by CellTiter-Glo luminescence assay; type: functional, organism-based; settings: B/Brisbane/60/2008 BX-35, MDCK
Procedure, shortened: (§1)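 MDCK cells (5,000/well) were seeded one day before infection. Infection medium was high-glucose DMEM with 1% FBS and trypsin (1 μg/mL). Compounds were added at various concentrations and cells infected at MOI 0.1. After 45 h, viability was read by CellTiter-Glo luminescence. IC50 was taken from dose-response curves, as the mean of duplicate samples from three independent experiments.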

Influenza B virus [2] = assay: Antiviral activity against oseltamivir resistant Yamagata lineage of Influenza B virus (B/Massachusetts/2/2012) BX-51B infected in MDCK cells assessed as inhibition of virus-induced cytopathic effect measured after 45 hrs by CellTiter-Glo luminescence assay; type: functional, organism-based; settings: B/Massachusetts/02/2012 BX-51B; procedure, shortened: as §1

CC1(C)CC[C@]2(C(=O)N[C@@H](CCCNC(=N)N)C(=O)O)CC[C@]3(C)C(=CC[C@@H]4[C@@]5(C)CC[C@H](O)C(C)(C)[C@@H]5CC[C@]43C)[C@@H]2C1
IC50 (Influenza B virus [1]): 61.6 µM | IC50 (Influenza B virus [2]): 45.8 µM

CCOC(=O)C1=C[C@@H](OC(CC)CC)[C@H](NC(C)=O)[C@@H](N)C1 [OSELTAMIVIR PHOSPHATE]
IC50 (Influenza B virus [1]): > 100 µM | IC50 (Influenza B virus [2]): > 100 µM
